Sampled rows, rich in hits. Any-hit rate of the full collection: about 1.5%.
PREPL inhibitor = PREPL enzyme inhibitors, primary screen, biochemical, fluorescence polarization. inhibition, % at 5.96 µM. recombinant PREPL, fluorescence polarization activity-based probe. Prolyl endopeptidase-like (Homo sapiens), Q4J6C6. 320,000 compounds, 0.68% hits;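 note: 0% = enzyme with DMSO and 100% = wells lacking enzyme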
UBC13 inh = UBC13 polyubiquitin chain formation inhibitors, primary screen, biochemical, TR-FRET, uHTS | AID 485273, 2010 | inhibition, % at 20 µM | 330,000 compounds, 0.47% hits | Ubiquitin-conjugating enzyme E2 N (Homo sapiens), P61088; in the data active = inhibition above about 45%, passing the limit was not always enough
Target sequence (P61088 whole entry, looked up): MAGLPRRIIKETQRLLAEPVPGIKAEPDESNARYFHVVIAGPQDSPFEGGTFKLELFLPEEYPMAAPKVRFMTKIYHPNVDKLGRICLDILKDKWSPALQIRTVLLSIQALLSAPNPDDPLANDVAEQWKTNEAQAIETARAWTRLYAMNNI
Apaf1 inhib = inhibitors of human Apaf-1 apoptosome, primary screen, biochemical, DEVD-Rh110 fluorescence, uHTS | inhibition, % at 20 µM | reconstituted apoptosome caspase-3 activity | Apoptotic protease-activating factor 1 (Homo sapiens), O14727 | 330,000 compounds, 0.71% hits; active = inhibition of at least 40% at 20 µM;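 note: plate controls were DMSO wells for no effect and DEVD-CHO caspase inhibitor wells for full effect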
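Medium: Hepes buffer, pH 7.5 / System: biochemical Apaf-1 apoptosome reconstitution / Measured by: Rh110 fluorescence, excitation 480 nm, emission 540 nm / Times: compound with Apaf-1, dATP, procaspase-3 30 min, then 50 min reaction, room temperature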
UCH37 DUB inh = inhibitors of human UCH37 deubiquitinase, primary screen, biochemical, Ub-AMC cleavage, fluorescence; inhibition, % (concentration not given with the values); purified proteasome/UCH37; 330,000 compounds, 0.33% hits; Ubiquitin carboxyl-terminal hydrolase isozyme L5 (Homo sapiens), Q9Y5K5; AID 588478, 2011;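 active = mean inhibition over replicate wells above about 20%, limit read from the data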;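 note: 0% = compound-free wells with enzyme and 100% = wells lacking proteasome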
Target sequence (Q9Y5K5 whole entry, looked up): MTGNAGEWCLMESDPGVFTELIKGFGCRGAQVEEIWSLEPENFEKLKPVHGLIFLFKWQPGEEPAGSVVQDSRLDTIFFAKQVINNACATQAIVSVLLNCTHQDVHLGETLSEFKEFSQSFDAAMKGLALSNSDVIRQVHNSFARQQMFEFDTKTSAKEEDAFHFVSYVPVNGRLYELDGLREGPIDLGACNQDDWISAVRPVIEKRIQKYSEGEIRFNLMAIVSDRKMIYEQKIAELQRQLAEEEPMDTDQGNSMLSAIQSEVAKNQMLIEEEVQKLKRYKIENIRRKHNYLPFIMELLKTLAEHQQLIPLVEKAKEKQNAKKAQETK
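Material: human UCH37 enzyme supplied as purified proteasome complex. Measure: % inhibition of Ub-AMC cleavage fluorescence. Medium: pH 7.4 Tris-HCl (50 mM) with ovalbumin, ATP-MgCl2, DTT. Times: 30 min preincubation with enzyme, 25 min cleavage at room temperature. Detection: AMC fluorescence intensity at 355/460 nm.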
PREPL confirm = human PREPL enzyme inhibitors, confirmation, biochemical, fluorescence polarization. recombinant PREPL, fluorescence polarization activity probe. shares compounds with PREPL inhibitor. inhibition, % at 5.96 µM. 2,000 compounds, 67% hits;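 note: 0% = protein with DMSO and 100% = wells lacking protein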
Numbers without * were called inactive; i = inactive; nt = no result given. Cut-off read from the data, not from the text of the source, unless noted: active = inhibition above about 43%; inactive = the rest.

SMILES	PREPL inhibitor	UBC13 inh	Apaf1 inhib	UCH37 DUB inh	PREPL confirm
Cn1cnc(C(=O)N2CCN(c3ccccc3)CC2)c1C(=O)N1CCN(c2ccccc2)CC1	45*	5	5	1	40
Cc1nn(-c2ccccc2)cc1C=NNC(=O)c1cccs1	nt	nt	nt	-21	nt
CC(=NNC(=O)c1ccco1)c1ccc(Br)s1	nt	nt	nt	5	nt
CC(=NO)c1c(O)cc(-c2ccccc2)n(-c2ccccc2)c1=O	nt	nt	nt	1	nt
COc1ccc(N2CCN(c3oc(-c4ccco4)nc3C#N)CC2)cc1	44*	6	-11	-1	35
Nc1ccc2nc(CCCCCCCCc3nc4ccc(N)cc4[nH]3)[nH]c2c1	70*	-6	1	4	23
Cc1ccc(C(=O)NC(=S)Nc2ccc(N3CCN(C(=O)c4ccco4)CC3)cc2)cc1	48*	-6	11	2	37
COc1ccc2nc(C)cc(NN=Cc3ccc(F)cc3)c2c1	nt	nt	nt	-5	nt
Cn1c(N)c(C(=O)COC(=O)/C=C/c2cccc(F)c2)c(=O)n(C)c1=O	44*	3	0	4	40
Cn1c(N)c(C(=O)COC(=O)/C=C/c2cccc(Br)c2)c(=O)n(C)c1=O	38	5	17	1	nt
O=C(COc1ccccc1)NNc1c2ccccc2nc2ccccc12	46*	-71	23	-2	39
O=C(CNc1cccc2ccccc12)NN=C/C=C/c1ccco1	nt	nt	nt	8	nt
NC(=O)Cn1cc(C=NNS(=O)(=O)c2ccc(Cl)cc2)c2ccccc21	nt	nt	nt	1	nt
Cc1sc(NC(=O)c2ccccc2)c(C(c2ccc(Cl)cc2)N2CCN(CCO)CC2)c1C (stereo not drawn)	48*	31	21	-12	41
CC(C)c1ccc(NC(=O)C2CCCCC2C(=O)O)cc1 (stereo not drawn)	-6	7	-1	nt	nt
COc1ccc(C)cc1Nc1n[n+](-c2ccccc2)c(-c2c(OC)ccc3ccccc23)s1	51*	39	36	4	40
CC(Cc1ccccc1)=NNC(=O)CNC(=O)c1ccc(C(C)(C)C)cc1	nt	nt	nt	1	nt
Cc1nc(NC(=O)c2ccccc2)sc1-c1csc(Nc2cccc(F)c2)n1	6	-47	-13	nt	nt
Fc1ccc(Nc2nc(NN=Cc3ccco3)nc(N3CCCCC3)n2)cc1	nt	nt	nt	7	nt
O=C(C1=C[C@@H](c2ccc(Br)cc2)C[C@@H](OCCCCO)O1)N1CCN(Cc2ccc3c(c2)OCO3)CC1	67*	23	30	30*	59*
O=C(CN1CCN(c2ccc(O)cc2)CC1)Nc1cc([N+](=O)[O-])ccc1Cl	52*	8	-5	5	53*
COc1cc(Br)cc(Br)c1OCC(=O)NN=Cc1c(C)n(C)n(-c2ccccc2)c1=O	nt	nt	nt	1	nt
O=C1OC[C@H]2CCCN2C(=O)[C@@H](CC(=O)N(CCO)Cc2ccccc2)C/C=C\CC[C@H]1Cc1ccc(F)cc1	45*	5	31	4	41
Cc1c(N)cccc1N	50*	-3	2	nt	15
CC(=NNC(=O)c1ccc(Br)cc1)c1cccc(NC(=O)c2cccnc2)c1	nt	nt	nt	2	nt
SMILES	PREPL inhibitor	UBC13 inh	Apaf1 inhib	UCH37 DUB inh	PREPL confirm
O=C1OC[C@H]2CCCN2C(=O)[C@@H](CC(=O)N(CCO)Cc2ccccc2)C/C=C\C[C@H]1Cc1ccc(F)cc1	54*	20	15	2	45*
On1c2c(c3c4nonc4ccc31)CCCC2	12	-6	27	nt	nt
Cc1nc2c(C)cccc2cc1C(=O)NN=Cc1cccc([N+](=O)[O-])c1	nt	nt	nt	2	nt
COc1ccccc1Nc1c2c(nc3ccc(N)cc13)CCCC2	44*	-9	9	3	27
CCOC(=O)c1c(N=CN(C)C)sc2c1CCC2	nt	nt	nt	6	nt
COc1cc(C=NNC(=O)c2cccc(Cl)c2)ccc1Oc1ccc([N+](=O)[O-])cn1	nt	nt	nt	3	nt
CCn1c2ccccc2c2cc(CNCc3ccc(OC)cc3OC)ccc21	49*	34	13	1	51*
CCN(CC)c1ccc(C=NNC(=O)c2ccco2)c(O)c1	nt	nt	nt	-28	nt
COc1cccc(C=NN2C(=O)NC3(CCCCC3)C2=O)c1O	nt	nt	nt	0	nt
C[C@H]1CN([C@@H](C)CO)C(=O)Cc2cc(NS(C)(=O)=O)ccc2O[C@@H]1CN(C)Cc1ccc(Cl)c(Cl)c1	47*	9	12	1	33
O=C(Nc1ccc2c(c1)OCCO2)c1cccc2nc3ccccc3nc12	49*	-8	17	6	60*
C#CCOCCOCCOCCNc1nc(N2CCN(C(=O)CCCCCCCCCCNC(=O)[C@H]([C@@H](C)CC)n3cc(CCCCN=C(N)N)nn3)CC2)nc(N2CCN(C(=O)CCCCCCCCCCNC(=O)[C@H](CO)n3cc(CCCCCN)nn3)CC2)n1	54*	123*	85*	5	56*
O=C1CSC(=S)N1N=Cc1ccc(O)c([N+](=O)[O-])c1	nt	nt	nt	8	nt
COc1ccc2c(c1)CC1c3c(cc4c(c3-2)OCO4)CC[N+]1(C)[O-] (stereo not drawn)	55*	-42	17	-1	20
NC(=O)c1ccc(C=NO)nc1	nt	nt	nt	4	nt
O=c1[nH]c(CN2CCN(c3ccc([N+](=O)[O-])cc3)CC2)nc2ccsc12	46*	-10	0	6	29
COc1ccc(OCC(=O)NN=Cc2ccc(O[C@@H]3O[C@H](CO)[C@@H](O)[C@H](O)[C@H]3O)cc2)cc1	nt	nt	nt	3	nt
CCOc1ccc(C=NN(C)c2ccccc2)cc1OC	nt	nt	nt	2	nt
O=C(CSc1ccc(Cl)cc1)Nc1ccc(N2CCN(C(=O)c3ccco3)CC2)cc1	48*	4	14	1	49*
COc1ccc2ccccc2c1C=NNC(=O)c1ccc([N+](=O)[O-])cc1	nt	nt	nt	5	nt
O=C(O)[C@H]1CCCC[C@H]1C(=O)Nc1ccc(Nc2ccccc2)cc1	93*	-7	5	-1	8
COc1ccc2cc(C(=O)C3CCCN(C(=O)C4=NN(C)C(=O)CC4)C3)ccc2c1 (stereo not drawn)	44*	20	4	i	32
COc1ccccc1C=NN=C(N)c1ccccn1	nt	nt	nt	8	nt
CCNc1cc(O)ccc1C	70*	-17	9	nt	15
COc1ccc(C[C@@H]2CN3C(=NC[C@@H]3C)N2C[C@H](C)NC(=O)c2ccc(C)c(Br)c2)cc1	18	37	20	5	nt
COc1ccc(-c2cc(=O)[nH][nH]2)cc1	-8	-10	17	3	nt
Nc1ccc(/C=C/c2ccc3ncccc3c2)cc1	7	-8	4	-69	nt
O=C(NN=Cc1ccc[nH]1)c1cccnc1	nt	nt	nt	14	nt
C#CCOCCOCCOCCNc1nc(N2CCN(C(=O)[C@H](CCC(=O)O)n3cc(C(N)Cc4ccc(O)cc4)nn3)CC2)nc(N2CCN(C(=O)[C@H](Cc3cc4ccccc4[nH]3)n3cc(C(N)CC(C)C)nn3)CC2)n1 (stereo partly drawn)	46*	20	5	2	38
